A short description of assay [1]: Her2 expression decrease, cell viability multiplex – SKBR3 breast tumor cells, AlphaScreen, ATP viability, primary screen (AID 461;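 active = Her2 level under about 52% in both replicate screens, with viability over 70% of control, limit read from the data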;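 for Her2 level: lower value means less Her2 protein in the cells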;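 for viability: percent of carrier control wells set as 100% viability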). Conditions: SKBR3 Her2 protein level, 18-24 h, measured here: SKBR3 viability, ATP luminescence, at 10 µM. A general note: Alpha assays give light when donor and acceptor beads are brought close together.
The target in assay [2] is Receptor tyrosine-protein kinase erbB-2 (Homo sapiens) (UniProt P04626). The assay is described as above. Particulars: 18-24 h, at 10 µM, stronger effect = lower value.
Chain of Receptor tyrosine-protein kinase erbB-2 (Homo sapiens) (P04626 whole entry, looked up): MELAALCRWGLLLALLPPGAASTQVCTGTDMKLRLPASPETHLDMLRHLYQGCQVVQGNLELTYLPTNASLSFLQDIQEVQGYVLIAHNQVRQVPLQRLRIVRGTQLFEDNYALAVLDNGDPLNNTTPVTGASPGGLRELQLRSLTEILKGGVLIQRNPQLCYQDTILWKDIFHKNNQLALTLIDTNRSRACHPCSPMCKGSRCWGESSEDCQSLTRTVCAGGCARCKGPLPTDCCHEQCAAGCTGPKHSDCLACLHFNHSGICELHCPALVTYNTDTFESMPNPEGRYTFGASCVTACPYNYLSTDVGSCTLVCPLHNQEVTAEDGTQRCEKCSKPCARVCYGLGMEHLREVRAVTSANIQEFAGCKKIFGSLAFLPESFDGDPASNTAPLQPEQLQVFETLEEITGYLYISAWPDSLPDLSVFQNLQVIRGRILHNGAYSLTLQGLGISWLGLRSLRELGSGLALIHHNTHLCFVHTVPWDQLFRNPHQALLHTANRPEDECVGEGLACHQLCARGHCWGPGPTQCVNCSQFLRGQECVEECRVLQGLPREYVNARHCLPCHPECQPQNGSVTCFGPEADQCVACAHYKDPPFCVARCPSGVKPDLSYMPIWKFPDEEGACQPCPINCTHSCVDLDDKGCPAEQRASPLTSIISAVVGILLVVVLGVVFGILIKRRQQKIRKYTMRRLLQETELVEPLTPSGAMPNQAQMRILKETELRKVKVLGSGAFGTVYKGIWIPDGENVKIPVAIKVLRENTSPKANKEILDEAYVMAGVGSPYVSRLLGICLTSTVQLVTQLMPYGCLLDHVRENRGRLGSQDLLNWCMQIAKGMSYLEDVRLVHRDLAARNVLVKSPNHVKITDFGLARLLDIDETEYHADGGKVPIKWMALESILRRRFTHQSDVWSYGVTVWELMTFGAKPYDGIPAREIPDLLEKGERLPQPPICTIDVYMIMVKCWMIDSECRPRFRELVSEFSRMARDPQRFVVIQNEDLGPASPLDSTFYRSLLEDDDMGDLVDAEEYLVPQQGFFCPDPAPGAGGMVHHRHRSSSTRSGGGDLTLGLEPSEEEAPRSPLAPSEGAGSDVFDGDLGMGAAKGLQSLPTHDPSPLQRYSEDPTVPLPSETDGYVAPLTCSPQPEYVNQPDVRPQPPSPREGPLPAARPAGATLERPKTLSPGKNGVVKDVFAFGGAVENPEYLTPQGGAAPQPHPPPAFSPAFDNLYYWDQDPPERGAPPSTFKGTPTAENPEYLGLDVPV
Assay [3] can be described thus: reduced viability of SK-BR-3 breast cancer cells – cell-based, 24 h, human, pilot screen (AID 572).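 Note: compound exposure lasted between 18 and 24 h rather than exactly 24 h; 100% = carrier-treated control wells.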 Conditions: SK-BR-3 viability, CellTiter-Glo luminescence, at 10 µM, stronger effect = lower value.
Assay [4] is described as follows: HUVEC growth inhibition – cell-based, human, primary screen (AID 575;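 active = viability at or below 30% in both replicate assays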;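 note: 100% = median of untreated cell wells with 0.1% DMSO on each plate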). Conditions: HUVEC proliferation, CellTiter-Glo luminescence, 72 h; at 10 µM; stronger effect = lower value. The method, boiled down: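 Test system: primary human umbilical vein endothelial cells. Quantity: 1250 cells/well. Compound: single 10 µM dose, 0.1% DMSO, from 5x medium stock. Timing: 72 h treatment at 37 °C. Detection: ATP-based CellTiter-Glo luminescent read. Benchmarks: vehicle and MePR control wells. Format: 384-well plates coated with collagen.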

Assay [5] is described as follows: H69AR cell proliferation blockers – human, duplicate replicates, primary screen (AID 580;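 active = viability at or under a set limit in both replicates, limit being median viability minus 3 SD, cut at about 48% in these data, passing the limit was not always enough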;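 note: 100% = mean luminescence of untreated wells and 0% = no signal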). Particulars: H69AR lung tumor cells viability, ATP luminescence, 72 h; at 10 µM; stronger effect = lower value.
A short description of assay [6]: MRP1 drug-resistance reversers in H69AR cells – cell-based, doxorubicin co-treatment, pilot screen (AID 601;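 active = viability loss from added drug above about 55%, and viability with drug at most 40%, in both replicates, limit read from the data, passing the limit was not always enough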). Conditions: CellTiter-Glo, 72 h, at 10 µM; for differential viability (reversal): stronger effect = higher value. (In general: In ATP-based viability assays light output follows the ATP content of the culture.)
A short description of assay [7]: yeast transport mutant growth inhibition pilot in 384-well plates, post-Golgi transport modulator project (AID 636; in the data active = inhibition above about 31%). Particulars: absorbance 615 nm, about 18 h, stronger effect = higher value.
Assay [8] in a line: growth suppression of yeast trafficking mutant, preliminary HTS, modulators of trafficking downstream of Golgi apparatus project, 1536-format plate, OD 615 nm (AID 637; in the data active = inhibition above about 30%). Conditions: yeast transport mutant growth, absorbance 615 nm, 18 h; stronger effect = higher value.
[9] abbreviates: H69AR cells + 2 uM doxorubicin, measured here: viability with 2 uM doxorubicin, stronger effect = lower value.
[10] abbreviates: H69AR cells, compound alone cytotoxicity.

The source made the active and inactive calls.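 Rule for the calls, unless noted: active = viability at or below 10% of carrier control in both of two separate runs; inconclusive = viability at or below 10% in only one of the two runs; inactive = the rest.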

In the case of `CCOC(=O)N1CCN(C(=O)CN(c2ccc(C)cc2)S(=O)(=O)c2c(C)noc2C)CC1`, the viability – broadly, a read-out of living cells in per cent, often relative to untreated cells – is 81.5% in assay [1]; 81.5% (inactive) in assay [3]; 106% (inactive) in assay [4]; 86.1% (inactive) in assay [5]; 86.1% in assay [6] (setting [9]); 86.1% in assay [6] (setting [10]). In addition, in assay [2], the Her2 level was 94% (inactive). In addition, the differential viability (reversal) in assay [6] (H69AR cells + 2 uM doxorubicin) is -0.005% (inactive). The values for the inhibition in assay [7] and in assay [8] were -4.73% (inactive) and 6.51% (inactive), respectively.

For `O=C(NC1CCS(=O)(=O)C1)N1CCCCC1` (stereo not given), the viability in assay [1] is 102%; in assay [3], 102% (inactive); in assay [4], 103% (inactive); in assay [5], 89.6% (inactive); in assay [6] (setting [9]), 88.3%; in assay [6] (setting [10]) it was 89.6%. The Her2 level in assay [2] was 79.5% (inactive). In addition, the differential viability (reversal) in assay [6] (H69AR cells + 2 uM doxorubicin) was 1.27% (inactive). Also, the inhibition (as a rule, the drop in the measured response relative to a control, in per cent) is -5.92% (inactive) in assay [7] and -2% (inactive) in assay [8].

As to `Cc1cc(-c2ccccc2)c2nncn2n1`, the viability in assay [1] was 106%; in assay [3] it was 106% (inactive); in assay [4], 116% (inactive); in assay [5] it was 89.9% (inactive); in assay [6] (setting [9]), 84.1%; in assay [6] (setting [10]), 89.9%. Also, the Her2 level in assay [2] was 96% (inactive). For the same compound, the differential viability (reversal) in assay [6] (H69AR cells + 2 uM doxorubicin) is 5.82% (inactive). In addition, the figures for the inhibition in assay [7] and in assay [8] were -8.27% (inactive) and 2.42% (inactive), respectively.

For `Cc1ccc(C2N(c3ccc(Cl)c(Cl)c3)C(=O)C3CCCN32)o1` (stereo not given), the viability is 99% in assay [1]; 99% (inactive) in assay [3]; 78.7% (inactive) in assay [4]; 96.2% (inactive) in assay [5]; 89.4% in assay [6] (setting [9]); 96.2% in assay [6] (setting [10]). Also, in assay [2], the Her2 level is 82.5% (inactive). Moreover, in assay [6] (H69AR cells + 2 uM doxorubicin), the differential viability (reversal) is 6.78% (inactive). Moreover, the inhibition in assay [7] is -1.45% (inactive); in assay [8] it was 0.32% (inactive).

Take `CCN(CC)C(=O)c1sc(NC(=O)c2ccco2)c(C#N)c1C`: the viability was 99.5% in assay [1]; 99.5% (inactive) in assay [3]; 88% (inactive) in assay [4]; 79.3% (inactive) in assay [5]; 86.6% in assay [6] (setting [9]); 79.3% in assay [6] (setting [10]). Further, the Her2 level in assay [2] was 103% (inactive). The differential viability (reversal) in assay [6] (H69AR cells + 2 uM doxorubicin) was -7.3% (inactive). Further, the inhibition in assay [7] is -4.74% (inactive); in assay [8], -7.26% (inactive).

Take `CCCCCC1CC(CC(C)C(=O)Nc2nncs2)C(=O)O1` (stereo not given): the viability in assay [1] is 90.5%; in assay [3] it was 90.5% (inactive); in assay [4] it was 85.2% (inactive); in assay [5] it was 93.3% (inactive); in assay [6] (setting [9]), 85.4%; in assay [6] (setting [10]), 93.3%. Also, the Her2 level in assay [2] is 86.5% (inactive). In assay [6] (H69AR cells + 2 uM doxorubicin), the differential viability (reversal) is 7.83% (inactive). Moreover, the inhibition is -5.6% (inactive) in assay [7] and -2.86% (inactive) in assay [8].

Regarding `O=C(OCC(=O)N1CCCCCC1)c1cccs1`, the viability in assay [1] is 99%; in assay [3], 99% (inactive); in assay [4], 103% (inactive); in assay [5] it was 106% (inactive); in assay [6] (setting [9]), 96.7%; in assay [6] (setting [10]), 106%. In addition, the Her2 level in assay [2] is 95.5% (inactive). In assay [6] (H69AR cells + 2 uM doxorubicin), the differential viability (reversal) is 9.71% (inactive). Also, the inhibition was -0.67% (inactive) in assay [7] and 1.77% (inactive) in assay [8].

With `COc1ccccc1OCC(=O)Nc1ccc(S(=O)(=O)Nc2nc(C)cc(C)n2)cc1`, the viability in assay [1] was 90.5%; in assay [3], 90.5% (inactive); in assay [4], 98.7% (inactive); in assay [5], 96.3% (inactive); in assay [6] (setting [9]), 88.5%; in assay [6] (setting [10]) it was 96.3%. Also, the Her2 level in assay [2] was 184% (inactive). The differential viability (reversal) in assay [6] (H69AR cells + 2 uM doxorubicin) was 7.8% (inactive). Further, the inhibition in assay [7] was -3.59% (inactive); in assay [8] it was -5.5% (inactive).

On to `O=C(O)c1c[nH]c2ccc(S(=O)(=O)N3CCN(c4ccc(F)cc4)CC3)cc2c1=O`, for which the viability in assay [1] is 93.5%; in assay [3] it was 93.5% (inactive); in assay [4], 91.6% (inactive); in assay [5] it was 93.7% (inactive); in assay [6] (setting [9]) it was 82.8%; in assay [6] (setting [10]), 93.7%. In addition, the Her2 level in assay [2] was 124% (inactive). Besides, the differential viability (reversal) in assay [6] (H69AR cells + 2 uM doxorubicin) is 10.9% (inactive). For the same compound, the inhibition is 0.53% (inactive) in assay [7] and -6.45% (inactive) in assay [8].

For the compound `COc1ccc(N(CC(=O)NC2CCCC2)C(=O)Cn2nnc(-c3ccc(C)cc3)n2)cc1`, the viability in assay [1] is 79%; in assay [3], 79% (inactive); in assay [4], 95.5% (inactive); in assay [5] it was 89.1% (inactive); in assay [6] (setting [9]) it was 93.1%; in assay [6] (setting [10]), 89.1%. Besides, the Her2 level in assay [2] is 99.5% (inactive). The differential viability (reversal) in assay [6] (H69AR cells + 2 uM doxorubicin) was -4.01% (inactive). The inhibition was 2.76% (inactive) in assay [7] and -7.58% (inactive) in assay [8].

Regarding `O=C(CSc1nnc2scc(-c3ccccc3)n12)N1CCN(Cc2ccccc2)CC1`, the viability in assay [1] is 89%; in assay [3], 89% (inactive); in assay [4] it was 103% (inactive); in assay [5], 78.5% (inactive); in assay [6] (setting [9]), 70%; in assay [6] (setting [10]), 78.5%. The Her2 level in assay [2] is 97.5% (inactive). Further, the differential viability (reversal) in assay [6] (H69AR cells + 2 uM doxorubicin) was 8.52% (inactive). The inhibition in assay [7] is -5.66% (inactive); in assay [8], -0.32% (inactive).

As for `Cc1ccc(CNC(=O)COC(=O)c2c(C)noc2C)cc1`, the viability was 99% in assay [1]; 99% (inactive) in assay [3]; 97.4% (inactive) in assay [4]; 92.8% (inactive) in assay [5]; 85.6% in assay [6] (setting [9]); 92.8% in assay [6] (setting [10]). In addition, the Her2 level in assay [2] was 121% (inactive). The differential viability (reversal) in assay [6] (H69AR cells + 2 uM doxorubicin) is 7.25% (inactive). Further, the inhibition is -4.03% (inactive) in assay [7] and -14.2% (inactive) in assay [8].

On to `Cc1cc(C)nc(NC(=O)c2c(-c3c(Cl)cccc3Cl)noc2C)n1`, for which the viability in assay [1] was 84%; in assay [3], 84% (inactive); in assay [4], 94% (inactive); in assay [5], 85.1% (inactive); in assay [6] (setting [9]), 90.3%; in assay [6] (setting [10]), 85.1%. Besides, in assay [2], the Her2 level is 98.5% (inactive). Further, the differential viability (reversal) in assay [6] (H69AR cells + 2 uM doxorubicin) is -5.23% (inactive). Moreover, the inhibition is -7.73% (inactive) in assay [7] and -6.03% (inactive) in assay [8].

`Clc1ccccc1OCc1nn2c(-c3ccncc3)nnc2s1`: the viability in assay [1] was 114%; in assay [3], 114% (inactive); in assay [4], 78.6% (inactive); in assay [5], 98.2% (inactive); in assay [6] (setting [9]) it was 92.7%; in assay [6] (setting [10]) it was 98.2%. Also, the Her2 level in assay [2] was 75.5% (inactive). Besides, in assay [6] (H69AR cells + 2 uM doxorubicin), the differential viability (reversal) is 5.55% (inactive). In addition, the inhibition is -5.95% (inactive) in assay [7] and 2.67% (inactive) in assay [8].

(Values after PubChem BioAssay.)
